Screening data as filed in PubChem BioAssay.
TRPC6 act: mouse TRPC6 channel activators, primary screen, cell-based, HEK293, membrane potential dye; AID 2550, 2010; B-score at 10 µM; HEK293-TRPC6 membrane potential dye fluorescence; active compounds read high; actives 0.13% (n = 310,000); Short transient receptor potential channel 6 (Mus musculus), Q61143;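 active = B-score of the integrated fluorescence ratio above library mean plus 3 SD, and starting fluorescence ratio within library mean plus 5 SD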;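 note: higher score means more depolarization so channel activation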
TRPC4 act: activators of mouse TRPC4 channel, primary screen, Fluo4 calcium, HEK293 TRPC4beta/mu-opioid cells. Short transient receptor potential channel 4 (Mus musculus), Q9QUQ5. Fluo4 calcium fluorescence; active compounds read high. B-score at 10 µM. actives 0.49% (n = 310,000). AID 2237, 2010;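 active = B-score above 5 SD of library B-scores, and initial fluorescence ratio not above library mean plus 5 SD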;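 note: positive B-score marks a calcium rise read as TRPC4 activation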
Target sequence (Q9QUQ5 whole entry, looked up): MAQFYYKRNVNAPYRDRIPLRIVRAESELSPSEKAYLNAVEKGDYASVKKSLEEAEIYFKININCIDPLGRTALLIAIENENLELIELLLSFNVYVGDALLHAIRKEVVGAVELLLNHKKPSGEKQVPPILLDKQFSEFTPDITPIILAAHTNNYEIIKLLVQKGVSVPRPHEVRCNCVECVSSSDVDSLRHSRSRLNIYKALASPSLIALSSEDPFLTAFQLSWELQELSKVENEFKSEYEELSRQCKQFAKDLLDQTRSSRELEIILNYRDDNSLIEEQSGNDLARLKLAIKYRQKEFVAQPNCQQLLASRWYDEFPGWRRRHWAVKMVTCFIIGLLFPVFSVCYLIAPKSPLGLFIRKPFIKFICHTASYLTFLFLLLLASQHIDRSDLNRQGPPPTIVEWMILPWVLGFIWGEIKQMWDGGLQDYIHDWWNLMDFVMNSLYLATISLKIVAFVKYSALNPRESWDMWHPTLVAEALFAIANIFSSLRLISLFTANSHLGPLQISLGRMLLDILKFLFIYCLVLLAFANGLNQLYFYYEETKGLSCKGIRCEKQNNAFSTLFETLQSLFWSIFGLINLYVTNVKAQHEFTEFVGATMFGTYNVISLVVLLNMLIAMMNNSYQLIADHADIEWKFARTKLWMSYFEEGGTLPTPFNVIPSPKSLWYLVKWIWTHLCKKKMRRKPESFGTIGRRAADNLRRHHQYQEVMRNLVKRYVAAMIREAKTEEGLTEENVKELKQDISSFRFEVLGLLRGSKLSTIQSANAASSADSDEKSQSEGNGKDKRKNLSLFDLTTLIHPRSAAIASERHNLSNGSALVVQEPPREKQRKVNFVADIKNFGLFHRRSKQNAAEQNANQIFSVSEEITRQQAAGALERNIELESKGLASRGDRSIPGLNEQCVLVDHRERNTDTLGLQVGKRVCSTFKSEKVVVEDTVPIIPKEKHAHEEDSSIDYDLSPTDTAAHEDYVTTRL
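Test system: HEK293 cells stably co-expressing mouse TRPC4beta and mu-opioid receptor | Schedule: Fluo4 dye loading 45 min at room temperature, 110 s recording | Measured by: Kinetic Fluo4 calcium fluorescence, 5 s baseline at 1 Hz | Evaluation: B score of integrated ratio | Controls: Buffer (low) and maximal DAMGO (high)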
TRPC6 inhibitor: mouse TRPC6 channel inhibitors, primary screen, cell-based, HEK293, membrane potential dye; ACh-evoked depolarization; active compounds read low; B-score at 10 µM; actives 1.1% (n = 310,000); AID 2553, 2010;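 active = B-score under library mean minus 3 SD, initial fluorescence not abnormally high, positive integrated signal ratio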;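 note: B-score derived from integrated fluorescence ratio over the kinetic read; more negative B-score means stronger inhibition of depolarization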
TRPC4 block: inhibitors of mouse TRPC4 channel, primary screen, Fluo4 calcium, HEK293 TRPC4beta/mu-opioid cells. B-score at 10 µM. actives 0.39% (n = 300,000). DAMGO-evoked Fluo4 calcium flux; active compounds read low. Short transient receptor potential channel 4 (Mus musculus), Q9QUQ5. AID 2247, 2010;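 active = B-score over 3 SD under the library average, no early fluorescence shift, positive overall ratio signal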
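Signal: kinetic Fluo4 fluorescence imaging of calcium influx. Material: stable TRPC4beta/mu-opioid receptor HEK293 cells. Probe or stimulus: DAMGO in two steps, submaximal then maximal.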
TRPC4 potent: positive allosteric modulators of TRPC4, primary screen, cell-based, mouse TRPC4beta, HEK293 mu-opioid, Fluo-4 calcium; DAMGO EC20, Fluo-4 Ca2+ flux; active compounds read high; actives 0.42% (n = 310,000); Short transient receptor potential channel 4 (Mus musculus), Q9QUQ5; B-score at 10 µM; AID 2227, 2009;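 active = B-score of calcium response area above 5 SD of library B-scores, with initial fluorescence ratio within 5 SD of library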;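 note: B-score of integrated fluorescence ratio over time as area under calcium response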
TRPC4 sel inh 2: mouse TRPC4 off-target activity of TRPC6 inhibitors, second screen | shares compounds with TRPC6 inhibitor | inhibition, % at 10 µM | HEK293 TRPC4/MOR, membrane potential dye fluorescence; channel activated by saturating DAMGO dose | actives 42% (n = 920);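 active = compounds whose fluorescence signal differed from control wells by over 3 SD, either direction, in both duplicate plates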
TRPC4 spec: mouse TRPC4 modulation by TRPC6 hits, confirmation, selectivity assay for TRPC6 inhibitor project, cell-based, HEK293 TRPC4/mu-opioid, membrane potential dye; actives 61% (n = 920); activity change, negative = inhibition, % at 10 µM; AID 2777, 2010; shares compounds with TRPC6 inhibitor; membrane potential fluorescence;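 active = rise or fall in signal beyond 3 SD of buffer-only wells in both replicate plates, either sign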;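 note: integrated kinetic ratio of fluorescence range over baseline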
HEK293 MPD ctr 2-1: nonspecific membrane potential effects, parental HEK293, confirmation, counter-screen for TRPC6 inhibitor project, cell-based, second counter screen; parental HEK293 membrane potential dye fluorescence; maximal acetylcholine challenge after compound addition; shares compounds with TRPC6 inhibitor; AID 2779, 2010; signal change vs control, % at 10 µM; actives 31% (n = 920);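 active = membrane potential signal moving either way by over 3 SD of the maximum-effect control, in both duplicate plates, meaning non-specific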
HEK293 MPD ctr-1: membrane potential modulation in parental HEK293, confirmation, counter-screen for TRPC6 inhibitor project, cell-based; shares compounds with TRPC6 inhibitor; parental HEK293 membrane potential dye fluorescence; membrane potential signal change, % at 10 µM; actives 60% (n = 920); AID 2780, 2010;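 active = membrane potential signal shifting up or down by more than 3 SD of buffer-only wells, on both duplicate plates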
HEK293 MPD ctr-2: parental HEK293 membrane potential modulation, confirmation, counter-screen for TRPC6 modulator project, cell-based; membrane potential signal change, % at 10 µM; shares compounds with TRPC6 inhibitor; AID 488924, 2010; actives 51% (n = 2,400); membrane potential dye fluorescence;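 active = membrane potential signal moves up or down beyond 5 SD from buffer-only wells, on both duplicate plates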
HEK293 MPD ctr 2-2: second check of TRPC6 modulator effects in parental HEK293 cells; shares compounds with TRPC6 inhibitor; membrane potential dye fluorescence; after compound, maximal acetylcholine stimulation; inhibition, % at 10 µM; actives 14% (n = 2,400); AID 488926;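 active = membrane potential signal drops by more than 5 SD from the mean control signal, in both duplicate plates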;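 note: plate controls were acetylcholine ECmax control wells for no effect and buffer only wells for full effect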
TRPC4/MOR mod: TRPC4 modulation by TRPC6 hit compounds, confirmation, selectivity assay for TRPC6 modulator project, cell-based, HEK293 TRPC4/mu-opioid, membrane potential dye, mouse; shares compounds with TRPC6 inhibitor; membrane potential fluorescence; percent change from control (negative = decrease, positive = increase), % at 10 µM; actives 69% (n = 2,400);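 active = membrane potential signal moved up or down beyond 5 SD of buffer control wells, in both duplicate plates, actives on both sides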;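 note: plate controls were assay buffer wells for no effect and DAMGO maximal-effect wells for full effect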
TRPC4/MOR inh 2: second selectivity test of TRPC6 modulators against mouse TRPC4 | actives 55% (n = 2,400) | shares compounds with TRPC6 inhibitor | AID 488928 | inhibition, % at 10 µM | HEK293 TRPC4/mu-opioid, membrane potential dye fluorescence; stimulated with maximal-effect DAMGO;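 active = drop in membrane potential signal beyond 5 SD of the control wells in both duplicate plates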;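 note: TRPC4 counter screen for TRPC6 hits run under conditions tuned for TRPC6 not TRPC4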
TRPC6 inh conf: mouse TRPC6 channel inhibitors, confirmation, HEK293 cells, membrane potential dye, duplicate; actives 43% (n = 3,300); shares compounds with TRPC6 inhibitor; ACh-evoked depolarization; inhibition, % at 10 µM;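 active = fluorescence ratio falls more than 5 SD below the full-stimulation control mean, in both duplicate runs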;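 note: integrated fluorescence ratio of peak minus minimum over baseline after agonist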
TRPC6 act conf: mouse TRPC6 channel activators, confirmation, HEK293 cells, membrane potential dye, duplicate. shares compounds with TRPC6 inhibitor. HEK293-TRPC6 membrane potential dye fluorescence, FDSS. activation, % at 10 µM. actives 11% (n = 2,800);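 active = ratio signal rise beyond 5 SD above unstimulated control wells' mean, seen in both duplicate runs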;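 note: plate controls were buffer EC0 wells for no effect and acetylcholine ECmax response for full effect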
Active calls of the source: *; i = inactive; / = not tested or not shown. The list is not random: actives were taken first. Their share in the collection is about 2.3%.

SMILES	TRPC6 act	TRPC4 act	TRPC6 inhibitor	TRPC4 block	TRPC4 potent	HEK293 MPD ctr-2	HEK293 MPD ctr 2-2	TRPC4/MOR mod	TRPC4/MOR inh 2	TRPC6 inh conf	TRPC6 act conf	others
COc1ccc([N+](=O)[O-])cc1NC(=O)C(C)N1CCCC1 (stereo not given)	i	i	-6.1*	i	i	i	86%*	i	i	72%*	i
Brc1ccc(-c2c[n+]3c(n2-c2ccccc2)SCC3)cc1	i	i	-7.2*	i	i	/	/	/	/	i	i	TRPC4 sel inh 2=i;TRPC4 spec=-15%*;HEK293 MPD ctr 2-1=-20%*;HEK293 MPD ctr-1=-228%*
OC1(c2ccccc2)CCN(Cc2ccccc2)CC1	i	i	i	i	i	/	/	/	/	/	/
Cc1ccc(C)c(NC(=O)C2CCCN(S(=O)(=O)c3cccnc3)C2)c1 (stereo not given)	i	i	i	i	i	/	/	/	/	/	/
CCNc1nc(CN2CCCCC2)nc2scc(-c3ccccc3)c12	i	i	-5.8*	i	i	i	i	i	39%*	i	i
CCN(CC)S(=O)(=O)c1ccc(NC(=O)CO/N=C(\N)c2ccccc2)cc1	i	i	i	i	i	/	/	/	/	/	/
O=C(CCN1CCN(CCO)CC1)Nc1ccc(OCc2ccccc2)cc1	i	i	i	i	i	/	/	/	/	/	/
Cc1ccc(NC(=O)c2cc(-c3cccs3)nc3ccccc23)nc1	i	i	-6.4*	i	i	i	i	i	39%*	i	i
CSc1ncccc1C(=O)N1CCN(S(=O)(=O)c2ccc(F)cc2)CC1	i	i	i	i	i	/	/	/	/	/	/
O=C1c2ccccc2C(=O)N1CCc1nc(-c2ccccn2)no1	i	i	i	i	i	/	/	/	/	/	/
CC1CCN(CCc2nc3cc(NS(=O)(=O)c4ccccc4)ccc3n2C)CC1	i	i	i	i	i	/	/	/	/	/	/
COc1cccc(CN2C(=O)C(C)N(C(=O)c3c(F)cccc3F)c3ccccc32)c1 (stereo not given)	i	i	i	i	i	/	/	/	/	/	/
CCOC(=O)c1cnc2c(C)cccc2c1NCCCN1CCOCC1	i	i	-6.8*	i	i	/	/	/	/	i	i	TRPC4 sel inh 2=58%*;TRPC4 spec=i;HEK293 MPD ctr 2-1=-31%*;HEK293 MPD ctr-1=i
CN(C)c1ccc(Nc2nc(N)c3ccccc3n2)cc1	i	i	-7.3*	i	i	-182%*	90%*	-45%*	86%*	84%*	i
COC(=O)c1ccc(/C=C(/NC(=O)c2ccccc2)C(=O)N2CCOCC2)cc1	i	i	i	i	i	/	/	/	/	/	/
CC(=O)c1ccc(N2CCN(C(=O)/C=C/c3ccc(S(=O)(=O)N4CCOCC4)cc3)CC2)cc1	i	i	i	i	i	/	/	/	/	/	/
CCOC(=O)c1c(N)n(C2CC(C)(C)NC(C)(C)C2)c2nc3ccccc3nc12	i	i	-5.4*	i	i	-294%*	i	-55%*	43%*	i	i
CC12CCC(=O)N1C(C(=O)OCC(=O)Nc1sccc1C#N)CS2 (stereo not given)	i	i	i	i	i	/	/	/	/	/	/
c1ccc(-c2cc(NCCN3CCCCC3)c3ccccc3n2)cc1	i	i	-8.7*	i	i	-182%*	66%*	-36%*	72%*	64%*	i
N#C/C(C(N)=O)=c1/ccc2c(c1)N1C3=C(CCCC3)CC3CCCCC31N=2 (stereo not given)	i	i	-12*	i	i	-262%*	82%*	-52%*	94%*	80%*	i
Cc1onc(-c2ccccc2)c1C(=O)N/N=C/c1ccc([N+](=O)[O-])s1	i	i	-8.2*	i	i	/	/	/	/	i	i	TRPC4 sel inh 2=i;TRPC4 spec=i;HEK293 MPD ctr 2-1=i;HEK293 MPD ctr-1=i
O=c1c2ccccc2oc2ccc(NCCCN3CCOCC3)cc12	i	i	i	i	i	/	/	/	/	/	/
CCOC(=O)c1c2n(c3c(NCc4ccccc4)ncnc13)CCCC2	i	i	-5.2*	i	i	-94%*	66%*	-16%*	46%*	54%*	i
c1ccc(-n2ncc3c(N4CCC5(CC4)OCCO5)ncnc32)cc1	i	i	-7.7*	i	i	/	/	/	/	i	i	TRPC4 sel inh 2=i;TRPC4 spec=i;HEK293 MPD ctr 2-1=220%*;HEK293 MPD ctr-1=i
